In the array DNA melting data of Ke et al. (doi:10.1101/2024.01.08.574731):

Key:
[1] = folding enthalpy; higher = less favourable; fluorescence melt of hairpins on a sequencing array, two-state fit; conditions: sodium 0.088 M
How it was run: (§1)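 Folding enthalpy and melting temperature were estimated with bootstrapped two-state fits and combined across four replicates by inverse-variance weighting, with fitted temperatures raised by 9.35 °C to match UV melts. The data were Cy3 fluorescence of library hairpins, with annealed Cy3 and quencher oligos, on a sequenced MiSeq flow cell in 50 mM Na-HEPES pH 8.0, 25 mM NaCl, imaged in 2.5 °C steps up to 60 °C and normalised to pre-quench Cy3 and control constructs.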

[2] = melting temperature; fluorescence melt of hairpins on a sequencing array, two-state fit, raised by 9.35 °C to match UV melts; conditions: sodium 0.088 M
How it was run: as §1

Q: What does the source list for GCTGAACGAAAGTTTAGC (((.(((....))).)))?
A: folding enthalpy [1]: -31.5 kcal/mol; Tm [2]: 53 °C

Q: Which results are given for GTTCTTCGAAAGAAAAAC (((.(((....))).)))?
A: folding enthalpy [1]: -12.6 kcal/mol; Tm [2]: 25.4 °C

Q: With CATAGGAAACTATG (((((....))))) as the sequence, how does the folding enthalpy [1] read?
A: Its folding enthalpy is -14.3 kcal/mol.

Q: And the Tm [2]?
A: The Tm was 38.4 °C.

Q: For GCGCTTCGAAAGAACGC (((.(((....)))))), which folding enthalpy [1] is on record?
A: The folding enthalpy was -32.9 kcal/mol.

Q: And the Tm [2]?
A: Its Tm is 53.1 °C.

Q: With GGGTGCGAAAGCAACCC ((((((....))).))) as the sequence, how does the folding enthalpy [1] read?
A: The folding enthalpy was -18.9 kcal/mol.

Q: And the Tm [2]?
A: The Tm was 68.5 °C.

Q: For GTAAACCCGAAAGGGTAC (((..(((....)))))), which folding enthalpy [1] is on record?
A: The folding enthalpy was -10.1 kcal/mol.

Q: And the Tm [2]?
A: The Tm was 32.8 °C.

Q: For GTTTTTGGAAACAAAGAC ((.((((....)))).)), which folding enthalpy [1] is on record?
A: The folding enthalpy was -24.5 kcal/mol.

Q: What about the Tm [2] of the same sequence?
A: The Tm was 34 °C.

Q: What does the source list for GTTGCCGGAAACGGTAAC (((.(((....))).)))?
A: folding enthalpy [1]: -33.3 kcal/mol; Tm [2]: 54.4 °C

Q: Which folding enthalpy [1] does the source give for TGACGGAAACGTCA (((((....))))) here?
A: Its folding enthalpy is -23.7 kcal/mol.

Q: And the Tm [2]?
A: Its Tm is 52.5 °C.

Q: What does the source list for GAGTCCGGAAACGGATTC ((.((((....)))).))?
A: folding enthalpy [1]: -24.7 kcal/mol; Tm [2]: 49.9 °C

Q: For GGTTCTCGAAAGAGACC (((.(((....)))))), which folding enthalpy [1] is on record?
A: The folding enthalpy was -20.9 kcal/mol.

Q: And the Tm [2]?
A: Its Tm is 49.7 °C.

Q: What does the source list for GCTCGGCGAAAGCCTGGC ((..(((....)))..))?
A: folding enthalpy [1]: -12.7 kcal/mol; Tm [2]: 53.8 °C

Q: Which folding enthalpy [1] does the source give for GCGTTGGGAAACCAGCGC (((.(((....))).))) here?
A: Its folding enthalpy is -45.2 kcal/mol.

Q: What about the Tm [2] of the same sequence?
A: The Tm was 58.3 °C.

Q: What does the source list for GTATAGGGAAACCTATGC (.(((((....))))).)?
A: folding enthalpy [1]: -22.2 kcal/mol; Tm [2]: 38 °C

Q: For CGCTCCGGAAACGGGCG (((.(((....)))))), which folding enthalpy [1] is on record?
A: The folding enthalpy was -32.5 kcal/mol.

Q: What about the Tm [2] of the same sequence?
A: The Tm was 54.1 °C.

Q: For GATGGCGAAAGCCCCATC ((((((....)))..))), which folding enthalpy [1] is on record?
A: The folding enthalpy was -7.84 kcal/mol.

Q: And the Tm [2]?
A: Its Tm is 25.5 °C.

Q: With GGCTGCGAAAGCAAAGCC ((((((....)))..))) as the sequence, how does the folding enthalpy [1] read?
A: Its folding enthalpy is -24.7 kcal/mol.

Q: What about the Tm [2] of the same sequence?
A: Its Tm is 61.3 °C.

Q: Which results are given for GATCAATGCCTTGATC ((((((....))))))?
A: folding enthalpy [1]: -26.2 kcal/mol; Tm [2]: 45.3 °C

Q: Which results are given for GCTGCCGAAAGGCGCAGC ((((((....)))..)))?
A: folding enthalpy [1]: -13.6 kcal/mol; Tm [2]: 51.3 °C

Q: Which folding enthalpy [1] does the source give for GTTGGCGAAAGCCTAAAC ((((((....)))..))) here?
A: The folding enthalpy was -8.68 kcal/mol.

Q: And the Tm [2]?
A: Its Tm is 30.7 °C.

Q: Which folding enthalpy [1] does the source give for GGTTCCGAAAGGACACC ((((((....))).))) here?
A: Its folding enthalpy is -24.5 kcal/mol.

Q: What about the Tm [2] of the same sequence?
A: Its Tm is 48 °C.

Q: For GTCTAGCGAAAGCTGGAC (((.(((....))).))), which folding enthalpy [1] is on record?
A: The folding enthalpy was -33.7 kcal/mol.

Q: And the Tm [2]?
A: Its Tm is 61.6 °C.

Q: With GCTGTTGGAAACAACAAC (.(((((....))))).) as the sequence, how does the folding enthalpy [1] read?
A: The folding enthalpy was -15.9 kcal/mol.

Q: What about the Tm [2] of the same sequence?
A: Its Tm is 35.2 °C.

Q: Which folding enthalpy [1] does the source give for GATCGTATAACGATC ((((((...)))))) here?
A: The folding enthalpy was -47.3 kcal/mol.

Q: What about the Tm [2] of the same sequence?
A: The Tm was 55.7 °C.

Q: With GGTCTGGGAAACCAGATC (.(((((....))))).) as the sequence, how does the folding enthalpy [1] read?
A: Its folding enthalpy is -25.8 kcal/mol.

Q: What about the Tm [2] of the same sequence?
A: The Tm was 49.4 °C.

Q: For GATATTCCGAAAGGAATC (((..(((....)))))), which folding enthalpy [1] is on record?
A: The folding enthalpy was -11.4 kcal/mol.

Q: What about the Tm [2] of the same sequence?
A: The Tm was 32.7 °C.

Q: For GGATCTGGAAACGGATTC (.(((.(....).))).), which folding enthalpy [1] is on record?
A: Its folding enthalpy is -28.5 kcal/mol.

Q: What about the Tm [2] of the same sequence?
A: Its Tm is 31.5 °C.

Q: For GGGATGGGAAACCATCCC (((((((....))))))), which folding enthalpy [1] is on record?
A: Its folding enthalpy is -41.5 kcal/mol.

Q: And the Tm [2]?
A: Its Tm is 67.4 °C.

Q: With ATGTTGAAAAACAT (((((....))))) as the sequence, how does the folding enthalpy [1] read?
A: The folding enthalpy was -13 kcal/mol.

Q: And the Tm [2]?
A: Its Tm is 37 °C.

Q: What does the source list for CGTAGTCGGAAACGAACG (((..(((....))))))?
A: folding enthalpy [1]: -4.62 kcal/mol; Tm [2]: 21.6 °C

Q: Which folding enthalpy [1] does the source give for GAAGCCGGAAACGGCCTC ((.((((....)))).)) here?
A: The folding enthalpy was -10 kcal/mol.

Q: What about the Tm [2] of the same sequence?
A: The Tm was 39.2 °C.

Q: For GTTATGACGAAAGTCAAC (((..(((....)))))), which folding enthalpy [1] is on record?
A: The folding enthalpy was -10.5 kcal/mol.

Q: And the Tm [2]?
A: The Tm was 26.2 °C.

Q: Which folding enthalpy [1] does the source give for GCCCGGCGAAAGCTGCGC ((.(.((....)).).)) here?
A: Its folding enthalpy is -17.6 kcal/mol.

Q: And the Tm [2]?
A: The Tm was 44.2 °C.

Q: Which folding enthalpy [1] does the source give for GATCGCCAATGCGATC ((((((....)))))) here?
A: Its folding enthalpy is -38.1 kcal/mol.

Q: What about the Tm [2] of the same sequence?
A: Its Tm is 65.3 °C.

Q: Which folding enthalpy [1] does the source give for GCGGCGCGAAAGCGTGGC ((..(((....)))..)) here?
A: The folding enthalpy was -20.7 kcal/mol.

Q: What about the Tm [2] of the same sequence?
A: The Tm was 62 °C.

Q: Which results are given for GTCCTCCGAAAGGAGAC (((.(((....))))))?
A: folding enthalpy [1]: -15.9 kcal/mol; Tm [2]: 47.5 °C

Q: Which folding enthalpy [1] does the source give for GCTCCGCGAAAGCCGAGC ((((.((....)).)))) here?
A: Its folding enthalpy is -34.5 kcal/mol.

Q: And the Tm [2]?
A: Its Tm is 58.4 °C.

Q: What does the source list for GCGGCCGAAAGGCTCCGC ((((((....)))..)))?
A: folding enthalpy [1]: -16.8 kcal/mol; Tm [2]: 53.8 °C
